Reference: ChEMBL document CHEMBL4257486, “A novel allosteric inhibitor that prevents IKKβ activation” (Medchemcomm, 2018)
Activity calls are given as the source filed them. No cut-off for these calls is given here.

Experiments:
[1] = target: T1, Inhibitor of nuclear factor kappa-B kinase subunit beta (Homo sapiens) (UniProt O14920); test: Inhibition of TNFalpha-stimulated IKKbeta phosphorylation at Ser177/181 residues in human HeLa cells up to 200 uM preincubated for 30 mins followed by TNFalpha stimulation and measured after 10 mins by Western blot analysis
T1 sequence (whole entry): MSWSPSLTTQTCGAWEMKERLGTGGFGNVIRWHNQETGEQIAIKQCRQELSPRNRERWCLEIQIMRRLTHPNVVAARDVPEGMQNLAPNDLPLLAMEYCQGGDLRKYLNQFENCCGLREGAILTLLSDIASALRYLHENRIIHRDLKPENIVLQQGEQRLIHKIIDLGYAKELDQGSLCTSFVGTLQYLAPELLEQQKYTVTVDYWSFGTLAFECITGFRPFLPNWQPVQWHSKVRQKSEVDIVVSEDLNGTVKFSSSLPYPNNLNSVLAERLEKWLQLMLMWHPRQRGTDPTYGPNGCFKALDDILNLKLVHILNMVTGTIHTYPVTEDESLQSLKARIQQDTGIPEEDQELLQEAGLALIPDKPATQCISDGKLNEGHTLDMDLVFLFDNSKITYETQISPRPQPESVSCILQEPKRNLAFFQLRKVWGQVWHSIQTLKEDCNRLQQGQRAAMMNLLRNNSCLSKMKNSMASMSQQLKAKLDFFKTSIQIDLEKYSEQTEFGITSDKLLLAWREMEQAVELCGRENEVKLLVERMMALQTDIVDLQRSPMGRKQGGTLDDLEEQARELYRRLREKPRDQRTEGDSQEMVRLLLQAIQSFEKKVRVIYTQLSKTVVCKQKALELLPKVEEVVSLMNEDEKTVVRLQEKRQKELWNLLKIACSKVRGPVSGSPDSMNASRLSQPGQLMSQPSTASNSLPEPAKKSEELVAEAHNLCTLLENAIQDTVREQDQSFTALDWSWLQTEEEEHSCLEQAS

[2] = target: MAP kinase-activated protein kinase 2 (Homo sapiens) (UniProt P49137); test: Inhibition of human MAPKAPK2 using KKLNRTLSVA as substrate at 100 uM after 40 mins in presence of [gamma-33P-ATP] by scintillation counting analysis
Outline: (§1)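 Radiometric [γ-33P]ATP assay (specific activity approx. 500 cpm/pmol) run by an outsourced service. Compound was added first from a 50x stock in DMSO, giving 2% DMSO final. Positive controls contained DMSO only; blanks used a reference inhibitor to set 0% activity. Reactions were started with MgATP mix, run 40 min at room temperature, and stopped with 3% phosphoric acid. They were spotted on P30 filtermat, washed in 75 mM phosphoric acid and methanol, and scintillation counted.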

[3] = target: T2, Tyrosine-protein kinase ITK/TSK (Homo sapiens) (UniProt Q08881); test: Inhibition of human Itk using myelin basic protein as substrate at 100 uM after 40 mins in presence of [gamma-33P-ATP] by scintillation counting analysis
T2 sequence (whole entry): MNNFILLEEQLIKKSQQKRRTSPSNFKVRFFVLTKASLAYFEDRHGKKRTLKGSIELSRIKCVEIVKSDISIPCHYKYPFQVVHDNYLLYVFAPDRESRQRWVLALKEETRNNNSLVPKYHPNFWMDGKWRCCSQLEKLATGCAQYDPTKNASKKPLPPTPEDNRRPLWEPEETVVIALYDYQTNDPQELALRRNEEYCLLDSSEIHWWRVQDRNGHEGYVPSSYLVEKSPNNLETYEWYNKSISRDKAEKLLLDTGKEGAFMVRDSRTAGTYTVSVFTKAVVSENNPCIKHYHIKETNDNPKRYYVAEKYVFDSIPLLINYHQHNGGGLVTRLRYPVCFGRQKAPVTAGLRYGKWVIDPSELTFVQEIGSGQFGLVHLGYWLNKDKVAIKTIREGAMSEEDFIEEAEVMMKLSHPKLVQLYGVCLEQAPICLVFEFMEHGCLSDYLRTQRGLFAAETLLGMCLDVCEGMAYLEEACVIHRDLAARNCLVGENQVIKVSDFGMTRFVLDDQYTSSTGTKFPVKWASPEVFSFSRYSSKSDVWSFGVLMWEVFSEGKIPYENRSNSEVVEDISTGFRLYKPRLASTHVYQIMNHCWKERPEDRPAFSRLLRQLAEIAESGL
Outline: as §1

[4] = target: T1, Inhibitor of nuclear factor kappa-B kinase subunit beta (Homo sapiens); test: Inhibition of activated human IKKB using poly[Glu:Tyr] (4:1) as substrate at 100 uM after 40 mins in presence of [gamma-33P-ATP] by scintillation counting analysis; details: in the assay text read “LDDRHDSGLDSMKDEEY peptide as substrate” for “poly[Glu:Tyr] (4:1) as substrate”
Outline: as §1

[5] = target: T3, Inhibitor of nuclear factor kappa-B kinase subunit alpha (Homo sapiens) (UniProt O15111); test: Inhibition of human IKKalpha using LDDRHDSGLDSMKDEEY as substrate at 100 uM after 40 mins in presence of [gamma-33P-ATP] by scintillation counting analysis
T3 sequence (whole entry): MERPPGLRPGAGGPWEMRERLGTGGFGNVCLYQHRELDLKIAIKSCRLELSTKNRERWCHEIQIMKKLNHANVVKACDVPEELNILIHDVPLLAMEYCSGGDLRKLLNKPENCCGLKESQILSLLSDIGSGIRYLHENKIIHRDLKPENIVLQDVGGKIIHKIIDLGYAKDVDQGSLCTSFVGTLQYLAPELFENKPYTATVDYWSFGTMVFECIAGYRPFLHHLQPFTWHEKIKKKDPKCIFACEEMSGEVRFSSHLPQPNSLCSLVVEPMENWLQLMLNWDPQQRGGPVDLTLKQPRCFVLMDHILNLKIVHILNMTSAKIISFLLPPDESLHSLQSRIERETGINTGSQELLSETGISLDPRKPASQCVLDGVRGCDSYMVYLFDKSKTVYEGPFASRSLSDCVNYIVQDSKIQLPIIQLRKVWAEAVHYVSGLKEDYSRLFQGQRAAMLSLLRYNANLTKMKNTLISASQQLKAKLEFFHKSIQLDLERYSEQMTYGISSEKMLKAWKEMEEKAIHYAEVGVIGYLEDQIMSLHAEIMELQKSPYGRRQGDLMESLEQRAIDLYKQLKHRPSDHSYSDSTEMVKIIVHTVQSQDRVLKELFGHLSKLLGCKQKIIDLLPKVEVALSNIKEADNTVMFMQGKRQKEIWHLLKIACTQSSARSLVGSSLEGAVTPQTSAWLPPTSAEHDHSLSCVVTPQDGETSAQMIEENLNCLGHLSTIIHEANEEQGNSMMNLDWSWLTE
Outline: as §1

Sequence of MAP kinase-activated protein kinase 2 (Homo sapiens) (P49137 whole entry, looked up): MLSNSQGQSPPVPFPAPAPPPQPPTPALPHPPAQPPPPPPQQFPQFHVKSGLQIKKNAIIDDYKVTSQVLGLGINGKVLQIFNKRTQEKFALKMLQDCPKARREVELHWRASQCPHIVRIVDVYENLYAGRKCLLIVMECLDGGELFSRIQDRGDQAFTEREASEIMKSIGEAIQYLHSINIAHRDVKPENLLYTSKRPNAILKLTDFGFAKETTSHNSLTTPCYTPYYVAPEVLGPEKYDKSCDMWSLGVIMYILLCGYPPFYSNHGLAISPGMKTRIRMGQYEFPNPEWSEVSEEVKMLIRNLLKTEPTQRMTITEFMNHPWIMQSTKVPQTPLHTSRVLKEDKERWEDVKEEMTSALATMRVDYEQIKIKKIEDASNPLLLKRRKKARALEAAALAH

**Q.** Which inhibition [1] does the source give for `CCOc1c(S(=O)(=O)NC2CC(C)(C)NC(C)(C)C2)ccc(Cl)c1Cl` here?
**A.** Active

**Q.** And the inhibition [2]?
**A.** inactive

**Q.** What about the inhibition [3] of the same compound?
**A.** inactive

**Q.** And the inhibition [4]?
**A.** inactive

**Q.** And the inhibition [5]?
**A.** inactive
